Bioassay records from PubChem BioAssay.
KCNK9 inh – blocks the human KCNK9 two-pore domain potassium channel; B-score at 10 µM; AID 488922; hit rate 1.2% among 310,000; HEK293 KCNK9, FluxOR thallium flux fluorescence; stronger effect = lower value;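 active = ratio B-score over 3 SD below the library mean, with starting fluorescence within 5 SD of its mean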;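 note: negative B-score means less thallium flux so channel inhibition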
KCNQ1 block – inhibitors of human KCNQ1 potassium channel. P51787. CHO-K1 KCNQ1, FluxOR thallium flux fluorescence; stronger effect = higher value. B-score at 10 µM. hit rate 1.3% among 310,000. AID 2642;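 active = compounds whose thallium flux B-score, printed positive for inhibition, exceeds three library SD while starting fluorescence stays within three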;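 note: channel opened by potassium depolarization with thallium stimulus after 20 min compound exposure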
Kir21 inh – inhibitors of mouse Kir2.1 inward-rectifier potassium channel; hit rate 0.85% among 310,000; HEK293-Kir2.1, FluxOR thallium flux fluorescence; stronger effect = lower value; B-score at 10 µM;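 active = fluorescence ratio B-score at or below minus 3 SD of library scores, with starting-brightness B-score within 2 SD, cut at about -4.2 in these data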;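 note: channel flux triggered by added potassium and thallium sulfate stimulus; B-score of peak minus minimum fluorescence over baseline after thallium stimulus; more negative B-score means stronger Kir2.1 block with less thallium influx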
KCNQ1 pot – potentiates or activates the human KCNQ1 potassium channel. CHO-K1 KCNQ1, thallium flux FluxOR fluorescence; stronger effect = higher value. hit rate 0.35% among 310,000. B-score at 10 µM. AID 2648. P51787;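 active = fluorescence ratio B-score, a plate-corrected score, at least three library SD, with initial intensity B-score within 5 SD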
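Material: CHO-K1 cells stably expressing KCNQ1. Medium: assay buffer for compound exposure, DMSO matched across wells. Reagent: K+/Tl+ depolarizing stimulus. Compound dosing: single-concentration screen. Times: 37 °C overnight plating, 90-min dark dye load, 20-min compound pretreatment. Technique: FluxOR Tl+ flux fluorescence.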
hERG protect – compounds protecting human hERG from proarrhythmic drug block; hit rate 0.51% among 310,000; CHO-hERG, FluxOR thallium flux, dofetilide IC70 present; AID 1511; Q12809; activation (rescue from dofetilide block), less the hit threshold, % at 10 µM;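 active = activation above the mean of controls blocked by dofetilide plus 5 SD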;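 note: thallium influx through hERG after potassium depolarization seen as dye fluorescence rise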
KCNK3 inh – human KCNK3 channel inhibition, primary screen; O14649; CHO-KCNK3 thallium flux, FluxOR fluorescence; stronger effect = lower value; B-score at 10 µM; hit rate 0.84% among 340,000; AID 602410;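 active = B-score under library mean minus 4 SD, starting fluorescence ratio at most library mean plus 5 SD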;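 note: more negative B-score means stronger inhibition of thallium flux through KCNK3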
Target sequence (O14649 whole entry, looked up): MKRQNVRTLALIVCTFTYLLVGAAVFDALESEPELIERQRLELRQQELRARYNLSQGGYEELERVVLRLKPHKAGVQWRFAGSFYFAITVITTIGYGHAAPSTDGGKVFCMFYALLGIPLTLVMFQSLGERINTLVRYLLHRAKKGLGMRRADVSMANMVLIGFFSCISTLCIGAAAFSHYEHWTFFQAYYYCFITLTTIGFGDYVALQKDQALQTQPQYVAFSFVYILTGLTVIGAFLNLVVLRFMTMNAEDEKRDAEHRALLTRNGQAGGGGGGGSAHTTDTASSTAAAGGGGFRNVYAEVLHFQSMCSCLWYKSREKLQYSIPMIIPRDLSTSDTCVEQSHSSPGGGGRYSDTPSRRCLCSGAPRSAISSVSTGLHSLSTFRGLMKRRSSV
KCNK9 block conf – human KCNK9 inhibitor confirmation. shares compounds with KCNK9 inh. HEK293 KCNK9 cells, FluxOR thallium flux fluorescence. inhibition, % at 10 µM. hit rate 43% among 4,900;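 active = thallium signal inhibited by more than 5 SD of the compound-free buffer control wells, on both duplicate plates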;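 note: 0% = assay buffer control wells without compound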
Kir2-1 spec – selectivity of KCNK9 modulators against mouse Kir2.1; shares compounds with KCNK9 inh; Kir2.1 cells, FluxOR thallium flux fluorescence; inhibition, % at 10 µM; hit rate 4% among 4,900; AID 492993;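 active = thallium signal drop more than 5 SD beyond the mean of the no-compound control wells, seen in both duplicate plates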;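 note: signal is fluorescence rise after thallium addition divided by baseline fluorescence; plate controls were assay buffer only for no effect and full block by chlorpromazine control for full effect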
KCNK9 uninduced – second check of KCNK9 modulator effects in non-induced HEK293 cells; shares compounds with KCNK9 inh; FluxOR thallium flux; inhibition, % at 10 µM; hit rate 40% among 4,900; AID 492997;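 active = thallium signal drop beyond 5 SD of the untreated control mean, on both duplicate plates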;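 note: plate controls were buffer only IC0 wells for no effect and SID17386958 at its maximal inhibitory level for full effect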
* = called active by the depositor; i = inactive; . = no result shown. Rows were chosen to be rich in hits. Some 3.7% of all compounds tested hit in one or more screens of this group.

SMILES	KCNK9 inh	KCNQ1 block	Kir21 inh	KCNQ1 pot	hERG protect	KCNK3 inh	KCNK9 block conf	Kir2-1 spec	KCNK9 uninduced
CCOC(=O)c1nn(-c2ccccc2)c(C#N)c1NC(=O)c1nn(CC)cc1Br	i	i	-0.02	i	-5.3	i	.	.	.
NC(=S)Cc1ccccc1Cl	i	i	-0.4	i	-2.8	i	.	.	.
CC(OC(=O)c1cccs1)C(=O)NC1CCCCC1C (stereo unspecified)	.	.	.	.	.	i	.	.	.
CCN(C[C@H]1N[C@@](CC)(C(=O)OC)[C@H]2C(=O)N(Cc3ccccc3)C(=O)[C@@H]12)S(=O)(=O)c1ccc(C(C)(C)C)cc1	.	.	.	.	.	i	.	.	.
CCN(CC)CCN1C(=O)C(=O)/C(=C(/O)c2ccc(S(=O)(=O)N3CCOCC3)cc2)C1c1ccc(C(C)(C)C)cc1 (stereo unspecified)	i	i	-0.38	i	-9.6	i	.	.	.
Cc1cc2ccccn2c1C(=O)c1ccc([N+](=O)[O-])cc1[N+](=O)[O-]	i	i	-0.67	i	-4.9	i	.	.	.
Cc1cc(C)c(C)c(OCc2nc(-c3cccnc3)no2)c1	i	i	-0.11	i	-15.2	i	.	.	.
C=CCn1c(C)c(C(C)=O)c(N2CCN(C(c3ccccc3)c3ccccc3)CC2)nc1=S	-8.15*	i	3.64	i	-23.9	i	37.0%*	i	i
Cc1ccc(OCc2nc(-c3ccccc3)no2)c(C)c1	i	i	-0.04	i	-5.6	i	i	i	39.5%*
CN(C)c1cc(N/N=C\c2ccccc2)nc(N(C)C)n1	i	i	-0.27	i	-17.3	i	.	.	.
CNC(=O)c1ccccc1Sc1cccc2cccc(C(=O)O)c12	i	i	0.15	i	-5.1	i	.	.	.
COc1ccc(-c2nc(-c3ccccc3)ncc2S(C)(=O)=O)cc1	i	i	-1.5	i	-2.2	i	.	.	.
Cc1ccc(OCC(=O)NC2CCS(=O)(=O)C2)c([N+](=O)[O-])n1 (stereo unspecified)	i	i	-0.76	i	-14.6	i	.	.	.
O=C(OCC(=O)N1CCc2ccccc21)[C@@H]1CCCN1S(=O)(=O)c1ccccc1F	.	.	.	.	.	i	.	.	.
CCCN(CCC)C(=O)CSc1nc2ccccc2c(=O)n1CC1COc2ccccc2O1 (stereo unspecified)	i	i	-2.63	i	-7.9	i	i	i	i
COc1ccc2ccccc2c1CNC(C)c1ccccc1 (stereo unspecified)	i	i	-5.55*	i	-1.9	i	i	i	i
N#Cc1ccc(C(=O)OCC(=O)NC(=O)NCc2ccccc2)cc1	.	.	.	.	.	i	.	.	.
O=C(CCCn1cncn1)N1CCCC(N2CCN(c3ccccc3F)CC2)C1 (stereo unspecified)	i	i	1.14	i	-6.2	i	.	.	.
CN(NS(=O)(=O)c1ccccc1)c1nc2ccccc2nc1C(F)(F)F	i	i	-3.42	i	-8.4	i	.	.	.
CC(C)NC(=O)c1onc(CSc2ccc(Cl)cc2)c1C(=O)NC(C)C	i	i	-0.38	i	-8.5	i	i	i	i
COc1ccc(C)cc1NS(=O)(=O)c1ccc(NS(=O)(=O)c2ccc(NC(C)=O)cc2)cc1	i	i	-0.31	i	-8.9	i	.	.	.
Cc1cc(C)cc(OCC(=O)O/N=C(\N)c2ccccc2Cl)c1	i	i	0.92	i	-5.8	i	i	i	i
Clc1ccc(COn2c(-c3ccc(Cl)cc3)nc3ccccc32)cc1	-16.2*	i	1.54	i	-11.6	-10.5*	79.5%*	i	35.5%*
O=[N+]([O-])c1cc([N+](=O)[O-])c(Oc2ccccc2F)cc1NN1CCCCC1	i	i	0.34	i	-15.2	i	.	.	.
Cc1ccc(C2=NOC(=O)/C2=C\c2ccccc2)cc1	i	i	0.1	i	-6.3	i	.	.	.
SMILES	KCNK9 inh	KCNQ1 block	Kir21 inh	KCNQ1 pot	hERG protect	KCNK3 inh	KCNK9 block conf	Kir2-1 spec	KCNK9 uninduced
OC(CSc1c(Cl)cccc1Cl)CN1CCN(c2ccc(F)cc2)CC1 (stereo unspecified)	i	i	-1.27	i	-22.9	i	i	i	i
CCOC(=O)C1(C)NC(c2cccc(C)c2)C2C(=O)N(c3ccccc3)C(=O)C21 (stereo unspecified)	i	i	0.4	i	-10.6	i	i	i	i
CC(C)(C)n1nnnc1C(c1ccc(C(F)(F)F)cc1)N(Cc1ccccc1)Cc1ccco1 (stereo unspecified)	-10.7*	6*	0.74	i	-4.0	i	52.0%*	i	33.0%*
COc1ccc(-c2cc(C(=O)Nc3cc(OC)cc(C(=O)Nc4cccc(C(F)(F)F)c4)c3)[nH]n2)cc1	i	i	1.63	i	-14.8	i	.	.	.
O=C(c1cnc(Cl)c(Cl)c1)N1CCC(Cc2ccccc2)CC1	i	i	-0.05	i	-8.2	i	i	i	i
CC(C)CCNC(=O)c1onc(CSc2ccc(F)c(F)c2)c1C(=O)NCCC(C)C	i	i	2.64	i	-5.1	i	i	i	i
O=C(NCCCN1CCOCC1)c1ccc(CSCc2cccc(Cl)c2)o1	i	i	-0.15	i	-12.7	i	.	.	.
CC(c1ccon1)N(C)Cc1cn(C)nc1-c1cccc(Cl)c1 (stereo unspecified)	i	i	0.51	i	-10.2	i	.	.	.
O=C1Nc2ccc(Cl)cc2C(C#CC2CC2)(C(F)(F)F)O1 (stereo unspecified)	-8.24*	i	-1.2	i	-5.5	i	48.5%*	i	46.5%*
O=C(NC(=S)NCCC1=CCCCC1)c1ccccc1Br	i	i	-2.4	i	1.1	i	i	i	i
N/C(CC(=O)Nc1ccc(F)cc1F)=N\OC(=O)c1cccs1	i	i	0.18	i	-6.1	i	i	i	i
O=C(NC(=S)N1CCN(C/C=C/c2ccccc2)CC1)c1ccco1	i	i	1.12	i	-10.3	i	.	.	.
CSc1nc(C(=O)N2CCCC(C(=O)c3ccc(Cl)cc3)C2)cs1 (stereo unspecified)	i	i	-3.44	i	-14.9	i	i	i	i
CCCCn1c(SCC(N)=O)nc2c(sc3ccccc32)c1=O	i	i	2.13	i	-6.4	i	.	.	.
